≈ marks a conversion by molar mass, not a printed value. Where “and” joins values, the source holds several entries; their conditions need not be identical. Identical values can stand only once. A value given as a limit tells only on which side of the number the result lay.

The target in assay [1] is Chitin synthase 1 (Candida albicans, UniProt P23316). The assay can be described thus: Inhibitory of Candida albicans chitin synthase 1.
Assay [2] concerns Candida albicans. The assay can be described thus: In vitro antifungal activity against Candida albicans CY 1002. In kind it is functional, organism-based.
For assay [3], the system named is Mus musculus. The assay can be described thus: In vivo antifungal activity was evaluated in target organ kidney assay (TOKA) in mice infected with Candida albicans CY 10025 X 10e5 cell after intravenous administration of compound at 5 mg/kg. The class given is functional. An outline of the steps:
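Systemic candidiasis in mice, target organ kidney assay: infection with 5 × 10^5 cells/mouse, compound given iv at 0, 2 and 4 h post-infection in 5% DMSO-5% PEG300-30% HPCD. Kidney CFU counted; T/C = treated CFU/control CFU × 100.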

Assay [4] concerns Cryptococcus neoformans. The assay can be described thus: In vitro antifungal activity of compound was tested against Cryptococcus neoformans CY 1057.
For assay [5], the system named is Aspergillus fumigatus. The experiment in a line: In vitro antifungal activity of compound was tested against Aspergillus fumigatus CF1003.
In assay [6] the test system is Candida albicans. The assay can be described thus: In vitro antifungal activity against Candida albicans CY 1124. In kind it is functional, organism-based.
The test system of assay [7] is Pichia kudriavzevii. The experiment in a line: In vitro antifungal activity against Candida krusei CY 1191. The class given is functional, organism-based.
The test system of assay [8] is Candida albicans. The experiment in a line: In vitro antifungal activity against Candida albicans CY 1003. The class given is functional, organism-based.
In assay [9] the test system is Candida albicans. The experiment in a line: In vitro antifungal activity against Candida albicans CY 3003. In kind it is functional, organism-based.
For assay [10], the system named is Candida parapsilosis. The experiment in a line: In vitro antifungal activity of compound was tested against Candida parapsilosis CY 1028. The class given is functional, organism-based. Particulars: Lodderomyces parapsilosis.
For assay [11], the system named is Cryptococcus neoformans. The assay can be described thus: In vitro antifungal activity of compound was tested against Cryptococcus neoformans CY 1059.
The subject of assay [12] is Nakaseomyces glabratus. The assay can be described thus: In vitro antifungal activity against Candida glabrata CY 1014. The class given is functional, organism-based.
Assay [13] relates to Candida tropicalis. The assay can be described thus: In vitro antifungal activity of compound was tested against Candida tropicalis CY 1038. The class given is functional, organism-based.
Assay [14] has as its system Candida albicans. The experiment in a line: In vitro antifungal activity against […] CY 1057. In kind it is functional, organism-based.
Assay [15] deals with Candida albicans. The assay can be described thus: In vitro antifungal activity against Aspergillus fumigatus CF 1003. In kind it is functional, organism-based.
Assay [16] relates to Mus musculus. The assay can be described thus: In vivo antifungal activity was evaluated in target organ kidney assay (TOKA) in mice infected with Candida albicans CY 10025 X 10e5 cell after intravenous administration of compound at 1 mg/kg. The class given is functional. An outline of the steps: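 Systemic candidiasis in mice, infected with C. albicans CY1002 at 5 × 10^5 cells/mouse. Dosed iv at 0, 2 and 4 h after infection: 5 mg/kg in 5% DMSO 5% PEG300-30% HPCD, comparator azole at 1 mg/kg. Kidney CFU counted; T/C = treated CFU/control CFU × 100.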

Chitin synthase 1, sequence (P23316 whole entry): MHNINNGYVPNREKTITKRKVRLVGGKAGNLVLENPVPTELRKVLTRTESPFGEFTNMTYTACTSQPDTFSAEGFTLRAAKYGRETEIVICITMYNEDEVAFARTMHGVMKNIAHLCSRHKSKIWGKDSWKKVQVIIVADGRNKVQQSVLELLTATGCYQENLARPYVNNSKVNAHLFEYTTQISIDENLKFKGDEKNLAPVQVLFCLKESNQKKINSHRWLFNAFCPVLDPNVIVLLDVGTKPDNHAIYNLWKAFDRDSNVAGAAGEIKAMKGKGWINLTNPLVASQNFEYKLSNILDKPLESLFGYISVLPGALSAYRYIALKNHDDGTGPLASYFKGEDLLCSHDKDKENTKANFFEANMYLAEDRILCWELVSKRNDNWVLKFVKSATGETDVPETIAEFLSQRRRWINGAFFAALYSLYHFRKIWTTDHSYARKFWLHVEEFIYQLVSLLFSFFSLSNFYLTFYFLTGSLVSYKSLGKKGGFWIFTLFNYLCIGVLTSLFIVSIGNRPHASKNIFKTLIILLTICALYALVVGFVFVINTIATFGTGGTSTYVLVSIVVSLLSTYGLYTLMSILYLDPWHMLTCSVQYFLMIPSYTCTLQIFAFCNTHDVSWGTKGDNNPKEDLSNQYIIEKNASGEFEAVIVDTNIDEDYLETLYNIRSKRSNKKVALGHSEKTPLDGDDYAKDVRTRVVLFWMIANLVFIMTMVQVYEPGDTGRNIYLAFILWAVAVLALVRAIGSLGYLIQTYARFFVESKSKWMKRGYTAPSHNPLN

With `CC(C)(C)C#C/C=C/CNc1cccc2nc(O)ccc12`, the half-inhibitory concentration (IC50) (in general, the midpoint of a concentration-inhibition curve) in assay [1] was 71.3 nM and 70 nM; in assay [2], 3.3 µg/mL (≈ 11.8 µM).
In the case of `CCCCN(C/C=C/C#CC(C)(C)C)c1cccc2c1CCC(=O)N2`, the figures for the concentration for half-maximal inhibition (IC50) in assay [1] and in [2] were 0.35 nM and more than 200 µg/mL, respectively.
On the same counts, the results for `CN(CC#CC#CC(C)(C)O)c1cccc2c1CCC(=O)N2` are 213 nM and more than 200 µg/mL.
With `CC(C)(C)C#C/C=C/CNc1cccc2oc(=O)ccc12`, the IC50 in assay [1] came to 12000 nM.
Consider `CN(CC#CC#Cc1ccccc1)c1cccc2c1CCC(=O)N2`, for which the values for the IC50 in assay [1] and in assay [2] were 13700 nM and more than 200 µg/mL, respectively.
For `CC(C)(C)C#C/C=C/CN(Cc1ccccc1)c1cccc2c1CCC(=O)N2`, in that order: 54 nM and more than 200 µg/mL.
Take `CN(CC#CC#CC(C)(C)C)c1cccc2c1CC(O)C(=O)N2` (stereo not drawn): the T/C (usually the result in the treated group divided by that in the control group, in per cent) in assay [3] was 39%. The IC50 is more than 200 µg/mL in [4], 82 µg/mL (≈ 264 µM) in assay [5], 3 nM in assay [1] and 0.13 µg/mL (≈ 0.419 µM) in assay [2].
For the compound `CCOP(=O)(OCC)OC1Cc2c(cccc2N(C)CC#CC#CC(C)(C)C)NC1=O` (stereo not drawn), the IC50 in assay [4] was 0.23 µg/mL (≈ 0.515 µM); in assay [5], 21 µg/mL (≈ 47 µM); in assay [1], 0.76 nM; in assay [2], 2.1 µg/mL (≈ 4.7 µM).
In the case of `COC(C)(C)C#CC#CCN(C)c1cccc2c1CCC(=O)N2`, the concentration for half-maximal inhibition (IC50) in assay [1] came to 1030 nM; in assay [2], 3.5 µg/mL (≈ 11.3 µM).
`CC(C)(C)CCCCCNc1cccc2[nH]c(=O)ccc12` returned an IC50 in assay [1] of more than 350000 nM.
Take `CC(C)(C)C#C/C=C/CN(c1cccc2c1CCC(=O)N2)S(C)(=O)=O`: the IC50 in assay [1] was 391 nM; in assay [2], more than 200 µg/mL.
Turning to `CN(CC#CC#CC(C)(C)C)c1cccc2c1CC(N)C(=O)N2` (stereo not drawn), the T/C in assay [3] is on record as 23%. For the same compound, the IC50 was determined as 15 µg/mL (≈ 48.5 µM) in assay [4], 35 µg/mL (≈ 113 µM) in assay [5], 12.3 nM in assay [1] and 20 µg/mL (≈ 64.6 µM) in [2].
On the same counts, the results for `CC(C)[C@@H](N)C(=O)OC1Cc2c(cccc2N(C)CC#CC#CC(C)(C)C)NC1=O` (stereo partly drawn) are 15%, 16 µg/mL (≈ 39.1 µM), 19 µg/mL (≈ 46.4 µM), 14.9 nM and 1.3 µg/mL (≈ 3.17 µM).
`CC(=O)Nc1cccc(NC/C=C/C#CC(C)(C)C)c1` showed a 50% inhibitory concentration (IC50) in assay [1] of 1000 nM. In other words, the single-digit micromolar range.
Still for that read-out and setting: next, `CC(C)(C)C#C/C=C/CNCc1ccc(O)nc1`: 211000 nM.
For the compound `CC(C)(C)C#C/C=C/CNc1cccc2c1CCC(=O)N2`, the values for the IC50 in [1] and in assay [2] were 70.9 nM and more than 200 µg/mL, respectively.
In the case of `CCC#CC#CCN(C)c1cccc2c1CCC(=O)N2`, the IC50 in assay [1] turned out to be 7.88 nM; in assay [2] it was 200 µg/mL (≈ 751 µM).
For `CC(C)N(C/C=C/C#CC(C)(C)C)c1cccc2c1CCC(=O)N2`, in that order: 1.23 nM and more than 200 µg/mL.
`CN(C/C=C/C#CC(C)(C)C)c1cccc2c1CCC(=O)N2`: the IC50 came to 2.77 nM in [1] and 0.19 µg/mL (≈ 0.641 µM) in assay [2].
On the same counts, the results for `CN(CCCC#CC(C)(C)C)c1cccc2c1CCC(=O)N2` are 8.95 nM and more than 200 µg/mL.
For `CCCCCN(C/C=C/C#CC(C)(C)C)c1cccc2c1CCC(=O)N2`, in that order: 1.1 nM and more than 200 µg/mL.
On to `CN(CC#CC#CC(C)(C)C)c1cccc2c1CCC(=O)N2`, for which the T/C in [3] is recorded as 34%. The IC50 came out at 0.17 µg/mL (≈ 0.577 µM) in assay [6]; 0.31 µg/mL (≈ 1.05 µM) in assay [7]; 0.1 µg/mL (≈ 0.34 µM) in assay [8]; 0.09 µg/mL (≈ 0.306 µM) in assay [9]; 0.5 µg/mL (≈ 1.7 µM) in assay [10]; 43 µg/mL (≈ 146 µM) in assay [5]. Further, the concentration for half-maximal inhibition (IC50) in assay [11] is more than 200 µg/mL; in assay [1] it was 0.14 nM; in assay [2], 0.07 µg/mL (≈ 0.238 µM); in assay [12] it was 0.47 µg/mL (≈ 1.6 µM); in assay [13], 0.07 µg/mL (≈ 0.238 µM).
In the case of `CCCN(C/C=C/C#CC(C)(C)C)c1cccc2c1CCC(=O)N2`, the half-inhibitory concentration (IC50) is 0.68 nM in assay [1] and more than 200 µg/mL in assay [2].
With `CCN(C/C=C/C#CC(C)(C)C)c1cccc2c1CCC(=O)N2`, the values for the IC50 in [1] and in assay [2] were 0.9 nM and 0.27 µg/mL (≈ 0.87 µM), respectively.
In turn, `Cn1c(=O)ccc2c(NC/C=C/C#CC(C)(C)C)cccc21` gave a concentration for half-maximal inhibition (IC50) in [1] of 16000 nM.
Take `CN(C/C=C\C#CC(C)(C)C)c1cccc2c1CCC(=O)N2`: the IC50 was 13.2 nM in [1] and 95 µg/mL (≈ 320 µM) in [2].
For `CC(=O)N(C/C=C/C#CC(C)(C)C)c1cccc2c1CCC(=O)N2`, in that order: 775 nM and more than 200 µg/mL.
In the case of `CC(C)(C)C#C/C=C/CNc1cccc2ncccc12`, the midpoint of inhibition in assay [1], the IC50, lay at 4500 nM.
As to `CN(Cc1ccc(C#CC(C)(C)C)cc1)c1cccc2c1CCC(=O)N2`, the IC50 in assay [1] is 7.22 nM; in assay [2] it was more than 200 µg/mL.
Consider `OC(Cn1cncn1)(Cn1cncn1)c1ccc(F)cc1F` [FLUCONAZOLE], for which the results for the 50% inhibitory concentration (IC50) in assay [14], in assay [15] and in [2] were 3.4 µg/mL (≈ 11.1 µM), 50 µg/mL (≈ 163 µM) and 1.2 µg/mL (≈ 3.92 µM), respectively. The compound further came in with a T/C in assay [16] of 38%.
For the compound `C[C@@H]([C@H](N)C(=O)N[C@H](C(=O)O)[C@H]1O[C@@H](n2ccc(=O)[nH]c2=O)[C@H](O)[C@@H]1O)[C@H](O)c1ccc(O)cn1` [NIKKOMYCIN], the IC50 was 15 µg/mL (≈ 30.3 µM) in assay [6]; more than 200 µg/mL in assay [7]; 81 µg/mL (≈ 163 µM) in assay [8]; 7 µg/mL (≈ 14.1 µM) in assay [9]; 13 µg/mL (≈ 26.2 µM) in [10]; 11 µg/mL (≈ 22.2 µM) in [5]. Moreover, the IC50 is more than 200 µg/mL in assay [11]; 3200 nM in assay [1]; 12 µg/mL (≈ 24.2 µM) in [2]; more than 200 µg/mL in [12]; 73 µg/mL (≈ 147 µM) in assay [13].
